From paper PMC2289302 (The Journal of Cell Biology, 1992)

Assays:
A375 melanoma cells = format: cell-based, human; settings: 5 ug/ml peptide, no activation, Figs. 2 and 3
Outline: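 Surfaces coated at 5 ug/ml with plasma fibronectin or with synthetic peptides, each carrying an NH2-terminal cysteine on a gly-gly-gly tail and conjugated to SMCC-derivatized RSA. Human melanoma A375 cells were left to adhere for 1 h. Nonadherent cells were washed off. Adherent monolayers were photographed under phase contrast on an inverted microscope to judge adhesion and spreading.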

[1] = target: LDV peptide-RSA conjugate (human); experiment: cell adhesion assay
alpha 4 beta 1 integrin = alpha 4 beta 1 integrin (human (endogenous in Jurkat, Ramos, …, UniProt P13612;P05556)); experiment: cell adhesion assay

Molecule | IC50 (alpha 4 beta 1 integrin) [µM] | also measured
rsa-EILDVPST | – | adhesion of A375 melanoma cells to coated surface, in words (A375 melanoma cells): able to support the adhesion
alpha 4 beta 1 integrin (from UniProt P13612;P05556) (receptor) | – | molar concentration of peptide conjugate required for 50% adhesion [1]: > 2000
LHGPEILDVPST [B12 peptide] | 400 | –
EILDV [EILDV peptide] | 660 | –
DELPQLVTLPHPN [A13 peptide] | > 1000 | –
GPEILDVPST [GPEILDVPST peptide] | 450 | –
